Data set [1] in a line: Partition coefficient measured between octanol and 0.05 M NH4PO4 (pH 7.4) using shake-flask method. To be noted: octanol/0.05 M NH4PO4 buffer. Type of data set: physicochemical.
The species named for a further data set is Cricetulus griseus. In words: The efficiency of radiosensitization is the concentration required to give an SER of 1.6 (in vitro). The class given is functional. An outline of the steps:
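Chinese hamster V79-171b monolayers in RPMI 1640 with 10% FCS, plated ~18 h at 37 °C. Made hypoxic with 95% N2/5% CO2 for 1 h, then given X-rays (320 kV, ~1.5 Gy/min) at room temperature. Drug removed after irradiation; colonies of ≥50 cells scored after 6-7 days. SER is the dose ratio for 25% survival on hypoxic curves ±compound; C1.6 read from SER-versus-concentration plot.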

Data set [2] is described as follows: Sensitizer enhancement ratio(SER) determined at the maximum nontoxic dose by measuring the number of cells killed at a conc 3 mM (in vitro). The class given is functional, Cricetulus griseus. An outline of the steps:
(§1)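 V79-171b cells in RPMI 1640 with 10% FCS, held at maximum nontoxic drug level. Made hypoxic by 95% N2/5% CO2 purge for 1 h, then X-irradiated at room temperature (320 kV, ca. 1.5 Gy/min). Drug medium replaced and colonies (≥50 cells) scored at 6-7 days, 37 °C. SER = ratio of doses giving 25% survival on hypoxic curves without vs with drug.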

The nature of data set [3]: (§2) IC50 of oxic to that of IC50 of hypoxic was determined in V79 cells; hypoxia selective cytotoxicity. The class given is functional, Cricetulus griseus. An outline of the steps: (§3)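 V79-171b Chinese hamster cells in RPMI 1640 with 10% fetal calf serum, plated and incubated ca. 18 h at 37 °C, then exposed to a range of compound concentrations for 1 h at 37 °C under oxic or hypoxic conditions. Cells rinsed, colonies grown; ratio taken as IC50(oxic)/IC50(hypoxic). Means of replicate experiments agreeing within ±20%.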

Data set [4] can be described thus: Sensitizer enhancement ratio(SER) determined at the maximum nontoxic dose by measuring the number of cells killed at a conc 3.0 mM (in vitro).
Data set [5] can be described thus: Sensitizer enhancement ratio(SER) determined at the maximum nontoxic dose by measuring the number of cells killed at a conc 2 mM (in vitro). Type of data set: functional, Cricetulus griseus.
Data set [6] can be described thus: Plating efficiency of drug treated irradiated tumors relative to irradiated only group. Type of data set: ADME. An outline of the steps:
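Mice bearing KHT fibrosarcoma (200–500 mg, hypoxic fraction ca. 20%) given vehicle or compound ip 30–120 min before 15 Gy X-rays. Tumours were excised 18 h later, dissociated to single cells and plated in soft agar. Colonies were stained and counted after 12–16 days. Plating efficiency is relative to the irradiated-only group.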

Data set [7] can be described thus: Sensitizer enhancement ratio(SER) determined at the maximum nontoxic dose by measuring the number of cells killed at a conc 0.75 mM (in vitro). Type of data set: functional, Cricetulus griseus.
In the next data set the test system is Mus musculus. Briefly: In vivo radiosensitizing activity measured as maximum tolerated dose in mice. Type of data set: functional.
Data set [8] is described as follows: Sensitizer enhancement ratio(SER) determined at the maximum nontoxic dose by measuring the number of cells killed at a conc 1.5 mM (in vitro). Type of data set: functional, Cricetulus griseus. An outline of the steps: as §1
The nature of data set [9]: Sensitizer enhancement ratio(SER) determined at the maximum nontoxic dose by measuring the number of cells killed at a conc […] (in vitro). Type of data set: functional, Cricetulus griseus. An outline of the steps: as §1
A further data set concerns V79. The description is as §2. The class given is functional. To be noted: Cricetulus griseus. An outline of the steps:
as §3

Data set [10] is described as follows: Sensitizer enhancement ratio(SER) determined at the maximum nontoxic dose by measuring the number of cells killed at a conc 1.9 (in vitro). Type of data set: functional, Cricetulus griseus. An outline of the steps:
as §1

A short description of data set [11]: Sensitizer enhancement ratio(SER) determined at the maximum nontoxic dose by measuring the number of cells killed at a conc 10 mM (in vitro). The class given is functional, Cricetulus griseus.
The nature of data set [12]: Sensitizer enhancement ratio(SER) determined at the maximum nontoxic dose by measuring the number of cells killed at a conc 0.38 mM (in vitro). Type of data set: functional, Cricetulus griseus. An outline of the steps:
as §1

In turn, `O=[N+]([O-])c1nccn1CC(O)CNC1C2CCC(C2)[C@@H]1Br` (stereo partly specified) had a logD in data set [1] of 1.36. Besides, the C1.6 in the data set listed under Cricetulus griseus came to 0.35 mM. Further, in [2], the SER came out at 2.1. Further, in data set [3], the “Hypoxic selectivity ratio (IC50 oxic / IC50 hypoxic)” value is 1.3.
In data set [1], `COC(=O)C1CCN1CC(O)Cn1ccnc1[N+](=O)[O-]` (stereo unspecified) returned a logD of -0.29. Besides, in data set [3], the “Hypoxic selectivity ratio (IC50 oxic / IC50 hypoxic)” value was 1. For the same molecule, the SER in [4] is recorded as 2.1.
Consider `O=[N+]([O-])c1nccn1CC(O)CN1CCC1` (stereo unspecified), for which, in [1], the log distribution coefficient (logD) was -1.51. Further, in data set [5], the SER came to 2. The “Hypoxic selectivity ratio (IC50 oxic / IC50 hypoxic)” value in [3] is on record as 1.
In turn, `O=[N+]([O-])c1nccn1CC(O)CNC1CCCC[C@@H]1Br` (stereo partly specified) registered a Fold reduction in data set [6] of 4.5. This molecule returned a logD in [1] of 1.21. Moreover, in the data set filed under Cricetulus griseus, the C1.6 amounted to 0.35 mM. Also, the SER in [7] is listed as 2.4. Also, the “Hypoxic selectivity ratio (IC50 oxic / IC50 hypoxic)” value in data set [3] amounted to 2.5. Besides, the MTD with Mus musculus turned out to be 700 mg/kg.
In data set [1], `CCOC(=O)C1CCC2C(C1)N2CC(O)Cn1ccnc1[N+](=O)[O-]` (stereo unspecified) came in with a log distribution coefficient (logD) of 1.13. Further, the C1.6 in the data set filed under Cricetulus griseus stood at 3 mM. For the same molecule, the SER in data set [2] was found to be 2. For the same molecule, the “Hypoxic selectivity ratio (IC50 oxic / IC50 hypoxic)” value in data set [3] amounted to 1.1.
Consider `O=[N+]([O-])c1nccn1CC(O)CNC1CCC[C@H]1Br` (stereo partly specified), for which the Fold reduction in data set [6] is given as 4.3. Further, in data set [1], the logD worked out at 0.43. Further, in the data set filed under Cricetulus griseus, the C1.6 came to 0.75 mM. Moreover, the SER in data set [8] is on record as 2.3. In addition, the “Hypoxic selectivity ratio (IC50 oxic / IC50 hypoxic)” value in data set [3] was found to be 2.5. Further, the MTD in the data set on Mus musculus worked out at 1000 mg/kg.
`CC1CCCC2C1N2CC(O)Cn1ccnc1[N+](=O)[O-]` (stereo unspecified) returned a Fold reduction in [6] of 2.1. The logD in [1] is 1.55. The C1.6 in the data set listed under Cricetulus griseus was determined as 0.75 mM. Further, the SER in data set [8] is given as 2. Further, the “Hypoxic selectivity ratio (IC50 oxic / IC50 hypoxic)” value in [3] was found to be 1. The MTD with Mus musculus amounted to 500 mg/kg.
Molecule `O=[N+]([O-])c1nccn1CC(O)CNC1COCC[C@@H]1Br` (stereo partly specified) had a Fold reduction in data set [6] of 13. The logD in data set [1] was -0.17. The C1.6 in the data set filed under Cricetulus griseus came out at 1.8 mM. For the same molecule, in data set [2], the SER stood at 1.8. Further, the “Hypoxic selectivity ratio (IC50 oxic / IC50 hypoxic)” value in [3] is recorded as 1.2. Moreover, in the data set with Mus musculus, the MTD amounted to 1500 mg/kg.
On to `O=[N+]([O-])c1nccn1CC(O)CN1CC1` (stereo unspecified), for which, in data set [6], the Fold reduction is 6.7. The logD in [1] amounted to 0.33. The C1.6 in the data set filed under Cricetulus griseus was found to be 0.33 mM. Besides, the SER in [9] stood at 1.9. Besides, in data set [3], the “Hypoxic selectivity ratio (IC50 oxic / IC50 hypoxic)” value is recorded as 50. Also, in the data set on Mus musculus, the MTD came out at 100 mg/kg.
`O=[N+]([O-])c1nccn1CC(O)CN1C2CCCCCCC21` (stereo unspecified) yielded a Fold reduction in data set [6] of 2.6. The molecule also had a logD in data set [1] of 1.84. Moreover, the C1.6 in the data set filed under Cricetulus griseus was found to be 0.75 mM. The SER in data set [2] is 2.1. For the same molecule, in data set [3], the “Hypoxic selectivity ratio (IC50 oxic / IC50 hypoxic)” value turned out to be 1.2. Further, the maximum tolerated dose (MTD) with Mus musculus was 500 mg/kg.
`O=[N+]([O-])c1nccn1CC(O)CN1C2CCOCC21` (stereo unspecified) gave a Fold reduction in data set [6] of 5.7. The logD in [1] came out at 0.07. Further, in data set [9], the SER is 1.3. Further, the Cytotoxicity result in the data set with V79 is on record as “Unstable”. Moreover, the MTD with Mus musculus came out at 800 mg/kg.
As for `O=[N+]([O-])c1nccn1CC(O)CN1C2CCCCC21` (stereo unspecified), the Fold reduction in data set [6] is 3.91. Also, the logD in data set [1] came out at 1.07. Besides, the C1.6 in the data set listed under Cricetulus griseus came to 0.35 mM. Besides, the SER in data set [10] was found to be 1.9. Also, in data set [3], the “Hypoxic selectivity ratio (IC50 oxic / IC50 hypoxic)” value is given as 1.6. In the data set with Mus musculus, the MTD worked out at 400 mg/kg.
As to `O=C(O)C1CCN1CC(O)Cn1ccnc1[N+](=O)[O-]` (stereo unspecified), the logD in data set [1] is -2.02. In data set [11], the SER was found to be 2.3. Besides, the “Hypoxic selectivity ratio (IC50 oxic / IC50 hypoxic)” value in data set [3] came out at 1.
`O=[N+]([O-])c1nccn1CC(O)CN1C2CCCC21` (stereo unspecified) displayed a Fold reduction in data set [6] of 6.1. The molecule also registered a logD in data set [1] of 0.37. For the same molecule, in the data set filed under Cricetulus griseus, the C1.6 is 0.48 mM. Also, in data set [9], the SER is 2. The “Hypoxic selectivity ratio (IC50 oxic / IC50 hypoxic)” value in data set [3] amounted to 2. Further, in the data set on Mus musculus, the MTD amounted to 450 mg/kg.
For `O=[N+]([O-])c1nccn1CC(O)CN1C2C3CCC(C3)C21` (stereo unspecified), the logD in data set [1] was determined as 1.6. In addition, the C1.6 in the data set filed under Cricetulus griseus amounted to 3 mM. Besides, the SER in data set [2] worked out at 1.6. In addition, the “Hypoxic selectivity ratio (IC50 oxic / IC50 hypoxic)” value in data set [3] was 1.4.
Take `O=[N+]([O-])c1nccn1CC(O)CN1C2CCCCCC21` (stereo unspecified): the logD in [1] is 1.44. For the same molecule, in the data set filed under Cricetulus griseus, the C1.6 came to 1 mM. Moreover, in data set [2], the SER came to 1.7. In data set [3], the “Hypoxic selectivity ratio (IC50 oxic / IC50 hypoxic)” value amounted to 1.4.
On to `O=[N+]([O-])c1nccn1CC(O)CN1C2CCc3ccccc3C21` (stereo unspecified), for which the logD in data set [1] worked out at 2.15. Moreover, in data set [12], the SER is 1.2. Also, the “Hypoxic selectivity ratio (IC50 oxic / IC50 hypoxic)” value in data set [3] is reported as 1.2.

As usually defined, the logD is the decadic logarithm of the distribution of all forms, ionised or not, between an organic phase and buffer at a given pH. The MTD is the highest dose tested that stayed within the study's limit of toxicity.

These data come from ChEMBL document CHEMBL1125182, “A new class of analogues of the bifunctional radiosensitizer alpha-(1-aziridinylmethyl)-2-nitro-1H-imidazole-1-ethanol (RSU 1069): the cycloalkylaziridines” (J Med Chem, 1991).
